# Experimental data from different studies.
SMILES,tested on,assay,test system,setting,endpoint,result
CCOc1ccc(-c2nc3ccccc3[nH]2)cc1,human Rhabdomyosarcoma cell,"cell growth or viability, MTT",,48 h,IC50,25.1 µM
Cc1cc(Nc2ncc(Cl)c(Nc3ccccc3S(=O)(=O)C(C)C)n2)c(OC(C)C)cc1C1CCNCC1,NCI-H3122,"cell growth or viability, MTT",,"10 µg/mL, 72 h",inhibition,93%
Oc1ccccc1-c1nc2ccccc2[nH]1,human Rhabdomyosarcoma cell,"cell growth or viability, MTT",,48 h,IC50,15.4 µM
CN(C)[C@@H]1C(O)=C(C(N)=O)C(=O)[C@@]2(O)C(O)=C3C(=O)c4c(O)c(N)nc(Cl)c4C[C@H]3C[C@@H]12,Enterobacter cloacae,"microbial growth, broth dilution",ATCC13047,,MIC,1 µg/mL
Cc1ccc2nc(-c3ccc(Cl)cc3)[nH]c2c1,human Rhabdomyosarcoma cell,"cell growth or viability, MTT",,48 h,IC50,48.3 µM
C[C@@H](Oc1cc(-c2cnn(C3CCNCC3)c2)cnc1N)c1c(Cl)ccc(F)c1Cl,NCI-H3122,"cell growth or viability, MTT",,"5 µg/mL, 72 h",inhibition,85.8%
O=[N+]([O-])c1cccc(-c2nc3ccccc3[nH]2)c1,human Rhabdomyosarcoma cell,"cell growth or viability, MTT",,48 h,IC50,50.3 µM
C/C=C(\C)c1cc(O)c(C)c(OC(=O)c2c(C)cc(O)c(Cl)c2O)c1,Enterococcus gallinarum,"microbial growth, broth dilution",GALLINARUM,,MIC,8 µg/mL
CN(C)c1cc(CNCC(C)(C)C)c(O)c2c1C[C@H]1C[C@H]3[C@H](N(C)C)C(O)=C(C(N)=O)C(=O)[C@@]3(O)C(O)=C1C2=O,Enterobacter cloacae,"microbial growth, broth dilution",ATCC13047,,MIC,4 µg/mL
CC1(C)S[C@@H]2[C@H](NC(=O)[C@H](N)c3ccccc3)C(=O)N2[C@H]1C(=O)O,Enterococcus gallinarum,"microbial growth, broth dilution",GALLINARUM,,MIC,8 µg/mL
CC(C)CCNc1nc(Cl)c2c(c1O)C(=O)C1=C(O)[C@]3(O)C(=O)C(C(N)=O)=C(O)[C@@H](N(C)C)[C@@H]3C[C@@H]1C2.Cl.Cl.Cl,Enterobacter cloacae,"microbial growth, broth dilution",ATCC13047,,MIC,> 32 µg/mL
O=C(O)c1cn(C2CC2)c2cc(N3CCNCC3)c(F)cc2c1=O,Serratia marcescens,microbial growth,DSM30121,,MIC,0.5 µg/mL
